Test results taken from ChEMBL document CHEMBL1129495, “Highly selective bradykinin agonists and antagonists with replacement of proline residues by N-methyl-D- and L-phenylalanine” (J Med Chem, 1996).
Square brackets hold non-standard residues; d marks the D form. Peptide text beside a SMILES is read from it. Phe(4-guanidino) = N=C(N)Nc1ccc(C[C@H](N)C(=O)O)cc1; 2Thi = N[C@@H](Cc1cccs1)C(=O)O; Aib = CC(C)(N)C(=O)O

Columns and labels:
[1] = Inhibitory activity against low affinity binding site of Bradykinin receptor in guinea pig ileum; type: tissue-based; conditions: Cavia porcellus
Procedure, shortened: (§1)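 Fresh rat myometrial or guinea pig ileum membranes (0.3–0.5 mg protein) incubated 30 min at 4 °C with 0.05 nM [3H]BK and increasing peptide concentrations. Buffer: 25 mM TES pH 6.8, 1 µM captopril, 1 mM DTE, bacitracin, BSA. Samples filtered on PEI-treated GF/C and counted. High- and low-affinity IC50s from Tobler–Engel analysis; duplicates.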

[2] = Inhibitory activity against high affinity binding site of Bradykinin receptor in rat uterus membrane was reported.; type: cell membranes; procedure, shortened: as §1
[3] = Inhibitory activity against low affinity binding site of Bradykinin receptor in rat uterus membrane was reported.; type: cell membranes; procedure, shortened: as §1
Cavia porcellus [4] = species: Cavia porcellus; assay: Antagonistic activity was evaluated in Guinea pig ileum assay.; type: functional; parameters: scale not given: the % may be the effect or the level left
Procedure, shortened: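 Guinea pig terminal ileum in Tyrode at 37 °C under 0.5 g tension, isotonic recording. Analog added 5 min before a cumulative BK dose–response curve (maximum at 0.3 µM BK). pA2 is the negative log of the antagonist concentration that reduces the effect of a double BK dose to that of a single dose. Means of 3–7 determinations.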

Cavia porcellus [5] = species: Cavia porcellus; assay: Antagonistic activity was evaluated in Guinea pig lung strip assay.; type: functional; parameters: scale not given: the % may be the effect or the level left
Procedure, shortened: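 Lower-lobe lung strips (2–3 mm) from guinea pigs (400–600 g) in Krebs–Henseleit at 37 °C under 1 g load, with isometric tension recorded. After 1 h equilibration, peptide was given 5 min before an ED50 dose of BK. Cumulative BK curves covered 0.01–10 µM. pA2 by the van Rossum method.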

Rattus norvegicus [6] = species: Rattus norvegicus; assay: Agonistic activity was evaluated in Estrus Rat Uterus Assay; type: functional
Procedure, shortened: (§2)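 Uteri from female Wistar rats (180–200 g) given diethylstilbestrol 100 µg/kg sc 16 h before use. Distal horns held in de Jalon solution at 28 °C under 0.5 g resting tension, with isotonic contractions recorded. BK was dosed every 4 min and left in the bath 45 s. Agonist activity by Schild 4-point method, expressed as percent of BK activity.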

[7] = Selectivity for rat uterus is expressed as the ratio RUT/GPI; type: functional
Procedure, shortened: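 Ratio of agonist activity (percent of BK) in estrus rat uterus to that in guinea pig ileum, both from isotonic contraction assays using the Schild 4-point method.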

Cavia porcellus [8] = species: Cavia porcellus; assay: Agonistic activity against selectivity for smooth muscle contraction in guinea pig ileum.; type: functional, Muscle tissue
Procedure, shortened: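 Isolated terminal ileum (1.5 cm) from guinea pigs fasted 16 h, in Tyrode at 37 °C. Isotonic contractions recorded under 0.5 g resting tension. Agonist activity measured by Schild 4-point method against BK doses of 1 and 2 nM, expressed as percent of BK activity.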

Rattus norvegicus [9] = species: Rattus norvegicus; assay: Agonistic activity against selectivity for smooth muscle contraction in rat uterus.; type: functional, Muscle tissue; procedure, shortened: as §2
[10] = Inhibitory activity against high affinity binding site of Bradykinin receptor in guinea pig ileum was reported.; type: tissue-based; conditions: Cavia porcellus; procedure, shortened: as §1

Row | IC50 [1] [nM] | IC50 [2] [nM] | IC50 [3] [nM] | IC50 [10] [nM] | Compound | Activity (Cavia porcellus [4]) [%] | Activity (Cavia porcellus [5]) [%] | Activity (Rattus norvegicus [6]) [%] | Ratio [7] | Activity (Cavia porcellus [8]) [%] | Activity (Rattus norvegicus [9]) [%]
1 | 1400 | 0.3 | 57 |  | CN(C(=O)[C@@H]1CCCN1C(=O)[C@@H](N)CCCN=C(N)N)[C@H](Cc1ccccc1)C(=O)NCC(=O)N[C@@H](Cc1ccccc1)C(=O)N[C@@H](CO)C(=O)N1CCC[C@H]1C(=O)N[C@@H](Cc1ccccc1)C(=O)N[C@@H](CCCN=C(N)N)C(=O)O | 0.03 | 0.03 | 0.02 |  |  | 
2 |  |  |  |  | CN(C(=O)[C@H](CO)NC(=O)[C@H](Cc1ccccc1)N(C)C(=O)CNC(=O)[C@@H]1C[C@@H](O)CN1C(=O)[C@@H]1CCCN1C(=O)[C@H](CCCN=C(N)N)NC(=O)[C@H](N)CCCN=C(N)N)[C@H](Cc1ccccc1)C(=O)N(C)[C@@H](Cc1ccccc1)C(=O)N[C@@H](CCCN=C(N)N)C(=O)O | 0.005 | 0.5 | 15 | 3000 |  | 
3 |  |  |  |  | NC(N)=NCCC[C@@H](N)C(=O)N[C@@H](CCCN=C(N)N)C(=O)N1CCC[C@H]1C(=O)N1C[C@H](O)C[C@H]1C(=O)NCC(=O)N[C@@H](Cc1cccs1)C(=O)N[C@@H](CO)C(=O)N1CCC[C@H]1C(=O)N[C@@H](Cc1cccs1)C(=O)N[C@@H](CCCN=C(N)N)C(=O)O |  |  |  | 30 | 7 | 237
4 |  |  |  |  | CC(C)(NC(=O)[C@@H](Cc1c[nH]c2ccccc12)NC(=O)[C@H](Cc1ccccc1)NC(=O)CNC(=O)[C@@H]1CCCN1C(=O)[C@@H]1CCCN1C(=O)[C@@H](N)CCCN=C(N)N)C(=O)N[C@@H](Cc1ccccc1)C(=O)N[C@@H](CCCN=C(N)N)C(=O)O |  |  |  | 0.442 | 226 | 100
5 |  |  |  |  | CC(C)(NC(=O)[C@@H](Cc1ccccc1)NC(=O)[C@H](Cc1ccccc1)NC(=O)CNC(=O)[C@@H]1CCCN1C(=O)[C@@H]1CCCN1C(=O)[C@@H](N)CCCN=C(N)N)C(=O)N[C@@H](Cc1ccccc1)C(=O)N[C@@H](CCCN=C(N)N)C(=O)O |  |  |  | 0.291 | 426 | 124
6 |  |  |  |  | NC(N)=NCCC[C@H](NC(=O)[C@H](Cc1ccccc1)NC(=O)[C@@H](Cc1ccccc1)NC(=O)CNC(=O)[C@H](Cc1ccccc1)NC(=O)CNC(=O)[C@@H]1CCCN1C(=O)[C@@H]1CCCN1C(=O)[C@@H](N)CCCN=C(N)N)C(=O)O |  |  |  | 100 | 0.3 | 31
7 |  |  |  |  | CN(C(=O)[C@H](CO)NC(=O)[C@H](Cc1cccs1)NC(=O)CNC(=O)[C@@H]1C[C@@H](O)CN1C(=O)[C@@H]1CCCN1C(=O)[C@H](CCCN=C(N)N)NC(=O)[C@H](N)CCCN=C(N)N)[C@H](Cc1ccccc1)C(=O)N[C@@H](Cc1ccccc1)C(=O)N[C@@H](CCCN=C(N)N)C(=O)O | 0.006 | 0.04 | 86 | 10000 |  | 
8 |  |  |  |  | CC[C@@H](C)[C@@H](N)C(=O)N[C@@H](CO)C(=O)N[C@@H](CCCN=C(N)N)C(=O)N1CCC[C@H]1C(=O)N1CCC[C@H]1C(=O)NCC(=O)N[C@@H](Cc1ccccc1)C(=O)N[C@@H](CO)C(=O)N1CCC[C@H]1C(=O)N[C@@H](Cc1ccccc1)C(=O)N[C@@H](CCCN=C(N)N)C(=O)O |  |  |  | 25 | 11 | 271
9 | 1 |  | 33 |  | CN(C(=O)[C@H](CO)NC(=O)[C@H](Cc1ccccc1)NC(=O)CNC(=O)[C@@H]1CCCN1C(=O)[C@@H]1CCCN1C(=O)[C@H](CCCN=C(N)N)NC(=O)[C@H](N)CCCN=C(N)N)[C@@H](Cc1ccccc1)C(=O)N[C@@H](Cc1ccccc1)C(=O)N[C@@H](CCCN=C(N)N)C(=O)O [listing 1 of 2 here] |  |  |  |  |  | 
10 |  |  |  |  | CN(C(=O)[C@H](CO)NC(=O)[C@H](Cc1ccccc1)NC(=O)CNC(=O)[C@@H]1CCCN1C(=O)[C@@H]1CCCN1C(=O)[C@H](CCCN=C(N)N)NC(=O)[C@H](N)CCCN=C(N)N)[C@@H](Cc1ccccc1)C(=O)N[C@@H](Cc1ccccc1)C(=O)N[C@@H](CCCN=C(N)N)C(=O)O [listing 2 of 2 here] | 0.07 | 0.08 | 0.5 |  |  | 
11 | 3780 |  | 100 | 57 | CN(C(=O)[C@@H](N)CCCN=C(N)N)[C@H](Cc1ccccc1)C(=O)N1CCC[C@H]1C(=O)NCC(=O)N[C@@H](Cc1ccccc1)C(=O)N[C@@H](CO)C(=O)N1CCC[C@H]1C(=O)N[C@@H](Cc1ccccc1)C(=O)N[C@@H](CCCN=C(N)N)C(=O)O | 0.15 | 0.05 | 0.15 |  |  | 
12 | 132 | 0.11 | 4.8 | 1 | CN(C(=O)[C@H](CO)NC(=O)[C@H](Cc1ccccc1)NC(=O)CNC(=O)[C@@H]1CCCN1C(=O)[C@@H]1CCCN1C(=O)[C@@H](N)CCCN=C(N)N)[C@H](Cc1ccccc1)C(=O)N[C@@H](Cc1ccccc1)C(=O)N[C@@H](CCCN=C(N)N)C(=O)O | 0.04 | 1.4 | 136 | 300 |  | 
13 | 33 | 0.33 | 18 |  | CN(C(=O)[C@H](CO)NC(=O)[C@H](Cc1ccccc1)NC(=O)CNC(=O)[C@@H]1C[C@@H](O)CN1C(=O)[C@@H]1CCCN1C(=O)[C@H](CCCN=C(N)N)NC(=O)[C@H](N)CCCN=C(N)N)[C@H](Cc1ccccc1)C(=O)N(C)[C@@H](Cc1ccccc1)C(=O)N[C@@H](CCCN=C(N)N)C(=O)O [listing 1 of 2 here] |  |  |  |  |  | 
14 |  |  |  |  | CN(C(=O)[C@H](CO)NC(=O)[C@H](Cc1ccccc1)NC(=O)CNC(=O)[C@@H]1C[C@@H](O)CN1C(=O)[C@@H]1CCCN1C(=O)[C@H](CCCN=C(N)N)NC(=O)[C@H](N)CCCN=C(N)N)[C@H](Cc1ccccc1)C(=O)N(C)[C@@H](Cc1ccccc1)C(=O)N[C@@H](CCCN=C(N)N)C(=O)O [listing 2 of 2 here] | 0.01 | 0.45 | 40 | 4000 |  | 
15 | 700 |  | 500 |  | CN(C(=O)[C@H](CO)NC(=O)[C@H](Cc1ccccc1)NC(=O)CNC(=O)[C@@H]1CCCN1C(=O)[C@@H]1CCCN1C(=O)[C@@H](N)CCCN=C(N)N)[C@@H](Cc1ccccc1)C(=O)N[C@@H](Cc1ccccc1)C(=O)N[C@@H](CCCN=C(N)N)C(=O)O | 0.03 | 0.1 | 0.2 |  |  | 
16 | 8000 | 0.2 | 375 | 2.6 | CN(C(=O)[C@@H]1CCCN1C(=O)[C@@H](N)CCCN=C(N)N)[C@@H](Cc1ccccc1)C(=O)NCC(=O)N[C@@H](Cc1ccccc1)C(=O)N[C@@H](CO)C(=O)N1CCC[C@H]1C(=O)N[C@@H](Cc1ccccc1)C(=O)N[C@@H](CCCN=C(N)N)C(=O)O | 0.05 | 0.03 | 0.03 |  |  | 
17 |  |  |  |  | NC(N)=NCCC[C@H](NC(=O)[C@H](Cc1cccs1)NC(=O)[C@@H]1CCCN1C(=O)[C@H](CO)NC(=O)[C@H](Cc1ccccc1)NC(=O)CNC(=O)[C@@H]1CCCN1C(=O)[C@@H]1CCCN1C(=O)[C@@H](N)CCCN=C(N)N)C(=O)O (H-RPPGFSP[2Thi]R-OH) |  |  |  | 13 | 40 | 500
18 |  |  |  |  | CC(C)(NC(=O)[C@H](CO)NC(=O)[C@H](Cc1ccccc1)NC(=O)CNC(=O)[C@@H]1CCCN1C(=O)[C@@H]1CCCN1C(=O)[C@@H](N)CCCN=C(N)N)C(=O)N[C@@H](Cc1ccccc1)C(=O)N[C@@H](CCCN=C(N)N)C(=O)O (H-RPPGFS[Aib]FR-OH) |  |  |  | 0.13 | 418 | 55
19 |  |  |  |  | NC(N)=NCCC[C@H](NC(=O)[C@H](Cc1cccs1)NC(=O)[C@@H]1CCCN1C(=O)[C@H](CO)NC(=O)[C@H](Cc1cccs1)NC(=O)CNC(=O)[C@@H]1CCCN1C(=O)[C@@H]1CCCN1C(=O)[C@@H](N)CCCN=C(N)N)C(=O)O (H-RPPG[2Thi]SP[2Thi]R-OH) |  |  |  | 5 | 200 | 1000
20 |  |  |  |  | N=C(N)Nc1ccc(C[C@H](NC(=O)[C@H](Cc2ccccc2)NC(=O)[C@@H]2CCCN2C(=O)[C@H](CO)NC(=O)[C@H](Cc2ccccc2)NC(=O)CNC(=O)[C@@H]2CCCN2C(=O)[C@@H]2CCCN2C(=O)[C@@H](N)Cc2ccc(NC(=N)N)cc2)C(=O)O)cc1 (H-[Phe(4-guanidino)]PPGFSPF[Phe(4-guanidino)]-OH) |  |  |  | 0.001 | 2 | 0.001
21 |  |  |  |  | CC(C)(NC(=O)[C@@H](Cc1ccc(Cl)cc1)NC(=O)C(Cc1ccccc1)NC(=O)CNC(=O)[C@@H]1CCCN1C(=O)[C@@H]1CCCN1C(=O)[C@@H](N)CCCN=C(N)N)C(=O)NC(Cc1ccccc1)C(=O)N[C@@H](CCCN=C(N)N)C(=O)O (stereo in doubt) |  |  |  | 0.3 | 321 | 97
22 |  |  |  |  | H-RPPGFSPFK-OH |  |  |  | 0.01 | 20 | 0.2
